Sampled rows, rich in hits. Any-hit rate of the full collection: about 4.8%.
T cruzi inh – inhibitors of intracellular T. cruzi growth, primary screen, luminescence, NIH3T3 host cells; 300,000 tested, 1.4% active; inhibition, % (test concentration not listed); AID 1885, 2009; T. cruzi beta-gal in NIH3T3, 90 h;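 active = mean inhibition across valid replicates above about 55%, limit read from the data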;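 also: signal also drops with host cell toxicity which is not excluded here; 0% = plate median of DMSO wells and 100% = zero luminescence signal; higher percent means less beta-gal luminescence so fewer parasites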
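Incubation – ≥90 h infection period, 3 h prior cell attachment · System – NIH/3T3 fibroblasts plus reporter T. cruzi · Doses – compound pinned at 50 nL/well, DMSO · Read-out basis – percent inhibition of parasite-derived β-gal signal · Signal – luminescent β-galactosidase signal after 60 min lysis · Also added – 5000 T. cruzi trypomastigotes/well · Medium – Low-serum DMEM with 2% FBS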
697 NFkB inh – inhibitors of PMA/ionomycin-induced NF-kB reporter, 697 cells, primary screen, B-cell NF-kB inhibitor project, cell-based, luminescence, uHTS; 697 B-cell NF-kB luciferase reporter, 16 h; inhibition, % at 4 µM; AID 435022, 2010; 330,000 tested, 0.33% active; in the data active = inhibition above about 35%
GPR7 antagonist – GPR7 receptor antagonists, primary screen, cell-based, fluorescence, single concentration. 290,000 tested, 1.1% active. Neuropeptides B/W receptor type 1 (Homo sapiens), P48145. GPR7-expressing cells, fluorescence antagonist assay. inhibition, % at 4.4 µM; in the data active = inhibition above about 16%, passing the limit was not always enough;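 also: cells stimulated with the agonist NPW; 0% = agonist with vehicle and 100% = vehicle without agonist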
Target sequence (P48145 whole entry, looked up): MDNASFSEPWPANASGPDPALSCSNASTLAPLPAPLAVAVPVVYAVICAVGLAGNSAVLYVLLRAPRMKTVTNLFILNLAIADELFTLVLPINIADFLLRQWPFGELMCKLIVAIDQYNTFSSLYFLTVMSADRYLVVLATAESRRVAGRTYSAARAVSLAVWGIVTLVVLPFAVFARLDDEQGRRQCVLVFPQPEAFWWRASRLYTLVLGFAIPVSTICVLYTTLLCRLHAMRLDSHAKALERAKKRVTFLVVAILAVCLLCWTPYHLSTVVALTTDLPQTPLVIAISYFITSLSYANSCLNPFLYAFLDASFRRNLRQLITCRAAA
HSF-1 act – HSF-1 activators, primary screen, NIH3T3-HGL cells, MG132 stress, luminescence, single point; NIH3T3-HGL HSF-1 luciferase reporter, 8 h; 100% = twice DMSO control signal; activation, % at 9 µM; 300,000 tested, 1.7% active; AID 504408, 2011;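 active = mean replicate activation of at least 50% with a set share of replicates each reaching 50%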;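 also: 0% = median of the neutral control wells and 100% = twice that signal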
HSF1 inh – HSF1 inhibitors in luciferase reporter cells, primary screen, cell-based, NIH3T3, luminescence; activity change, negative = inhibition, % at 7.5 µM (by protocol); AID 2098, 2009; NIH3T3-HGL HSE-luciferase, MG132-induced, luminescence 8 h; active compounds read low; 300,000 tested, 0.77% active;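 active = more than half of replicate wells show activity change below -50%, luminescence cut by over half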;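 also: luciferase reports HSF-1 transcriptional activity via heat shock element; 0% = median of DMSO wells and -100% = zero luminescence signal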
Jurkat NFkB inh – inhibitors of induced NF-kB luciferase reporter, primary screen, TCR NF-kB activation inhibitor project, cell-based, luminescence, uHTS | 330,000 tested, 0.53% active | Jurkat, PMA/ionomycin-induced NF-kB luciferase reporter | inhibition, % at 4 µM; in the data active = inhibition above about 50%
Numbers without * were called inactive; . = no result given.

SMILES	T cruzi inh	697 NFkB inh	GPR7 antagonist	HSF-1 act	HSF1 inh	Jurkat NFkB inh
CCO[C@H]1c2c(ccc3ccc(=O)oc23)OC(C)(C)[C@H]1O	.	14.9	.	.	.	3.0
COc1cc(CN2CCCC(CO)(Cc3cccc(Cl)c3)C2)cc(OC)c1O (stereo not drawn)	15.0	2.0	-8.9	-2.9	3.6	5.2
C=CCOC(=O)C(C#N)c1nc2ccccc2nc1N1CCN(Cc2ccc3c(c2)OCO3)CC1 (stereo not drawn)	57.2*	-3.2	-7.8	7.5	2.0	-4.7
CCOC(=O)c1c(N2C(=O)C=CC2=O)sc(C)c1C	17.5	9.8	-4.7	55.0*	43.8	-0.4
Cc1ccc(-c2nn(-c3ccccc3)cc2C=C2C(=O)CC(C)(C)CC2=O)cc1	12.2	-50.0	-11.5	16.3	15.9	-34.5
CSc1nc2ccc(NS(=O)(=O)c3ccc([N+](=O)[O-])cc3)cc2s1	3.5	20.3	-16.2	-91.3	-89.0*	-1.5
CCOc1ccc(OCCn2nnc3ccccc3c2=O)cc1	-11.1	-79.2	-7.9	83.4*	45.6	-95.1
CCN(CC)CCC(=O)Nc1cccc2c1C(=O)c1ccccc1C2=O	55.8*	0.5	-9.1	11.4	11.8	-20.3
O=C(NNC(=O)c1ccc([N+](=O)[O-])o1)c1ccccc1	58.2*	7.8	4.2	-10.8	2.1	21.1
Cc1c(Cl)cccc1Nc1nc(N)nc(CSC(=S)N2CCOCC2)n1	-20.7	-26.9	-1.9	13.0	11.4	-18.9
Cn1c(NC(=O)CCC2CCCCC2)cc(=O)n(C)c1=O	1.8	-127.4	-13.8	55.0*	35.6	-104.7
CCC(=O)N(CCC1(C(C)C)CCOC(C)(C)C1)Cc1ccco1 (stereo not drawn)	17.6	12.1	-2.1	6.7	-1.9	8.1
COc1ccccc1CC(=O)Nc1ccc(-c2noc(COc3ccc(Cl)c(C)c3)n2)cc1	33.1	1.3	8.8	21.8	3.8	4.8
Cc1ccc2c(c1)c1c(n2CC(O)Cn2ccnc2C)C(=O)CCC1 (stereo not drawn)	-2.5	-1.0	3.0	-4.6	-2.0	-12.4
CN(C)c1ccc(NC(=O)C2CCCN(S(=O)(=O)c3ccccc3)C2)cc1 (stereo not drawn)	-13.4	16.4	-12.8	3.5	4.1	-4.5
COCC(C)Nc1nc(C)c(C(C)=O)s1 (stereo not drawn)	0.2	1.0	-8.3	-6.6	2.2	-7.6
Cc1cc(N/N=C/c2ccc(O)cc2O)nc(-c2ccccc2O)n1	60.4*	.	-0.8	10.3	6.5	.
COc1ccc(OC)c(N(C(=O)c2snc(C(N)=O)c2N)C(C(=O)NCc2ccccc2)c2ccc(O)cc2)c1 (stereo not drawn)	-3.1	13.3	-8.4	0.2	5.8	12.1
Cc1ccc(-c2nnc(SCC(=O)Nc3ccccc3F)o2)cc1	-7.6	-221.0	-0.2	-60.1	-53.8*	46.8
COc1cc(/C=N/NC(=O)CC2(C)OCCCO2)ccc1OCc1ccc(Cl)cc1Cl	13.7	4.0	-5.9	67.9*	40.5	-24.9
O=C(c1ccc(F)cc1)N1CCN2C(=O)c3ccccc3C12c1ccc(Cl)cc1 (stereo not drawn)	-6.1	-3.0	16.0*	21.3	18.1	0.0
NC(=O)CSc1nc2c(sc(=S)n2-c2ccccc2)c(=O)[nH]1	1.3	4.5	6.4	7.9	0.8	6.8
Cc1cccc(C)c1NC(=O)C1(N2C(=O)CC2c2ccccc2)CCCCC1 (stereo not drawn)	-19.8	0.1	18.4*	2.6	5.2	2.7
Cn1nc(C(C)(C)C)cc1NC(=O)Nc1cc(Cl)cc(Cl)c1	30.3	13.0	-10.6	3.9	-8.3	-28.9
Fc1ccccc1Nc1nc2ccccc2o1	-9.0	-197.2	-10.2	38.5	19.1	-125.9

Screens deposited in PubChem by several laboratories.
